Test results: ChEMBL document CHEMBL5653631, “A Potent and Selective ULK1 Inhibitor Suppresses Autophagy and Sensitizes Cancer Cells to Nutrient Stress” (iScience, 2018)

Key:
[1] = target: Casein kinase I isoform gamma-1 (Homo sapiens) (UniProt Q9HCP0); test: Inhibition of human recombinant CK1g1 at 40 nM related to control ULK1
[2] = target: RAF proto-oncogene serine/threonine-protein kinase (Homo sapiens) (UniProt P04049); test: Inhibition of human recombinant RAF1 at 40 nM related to control ULK1
RAF proto-oncogene serine/threonine-protein kinase (Homo sapiens), sequence (P04049 whole entry): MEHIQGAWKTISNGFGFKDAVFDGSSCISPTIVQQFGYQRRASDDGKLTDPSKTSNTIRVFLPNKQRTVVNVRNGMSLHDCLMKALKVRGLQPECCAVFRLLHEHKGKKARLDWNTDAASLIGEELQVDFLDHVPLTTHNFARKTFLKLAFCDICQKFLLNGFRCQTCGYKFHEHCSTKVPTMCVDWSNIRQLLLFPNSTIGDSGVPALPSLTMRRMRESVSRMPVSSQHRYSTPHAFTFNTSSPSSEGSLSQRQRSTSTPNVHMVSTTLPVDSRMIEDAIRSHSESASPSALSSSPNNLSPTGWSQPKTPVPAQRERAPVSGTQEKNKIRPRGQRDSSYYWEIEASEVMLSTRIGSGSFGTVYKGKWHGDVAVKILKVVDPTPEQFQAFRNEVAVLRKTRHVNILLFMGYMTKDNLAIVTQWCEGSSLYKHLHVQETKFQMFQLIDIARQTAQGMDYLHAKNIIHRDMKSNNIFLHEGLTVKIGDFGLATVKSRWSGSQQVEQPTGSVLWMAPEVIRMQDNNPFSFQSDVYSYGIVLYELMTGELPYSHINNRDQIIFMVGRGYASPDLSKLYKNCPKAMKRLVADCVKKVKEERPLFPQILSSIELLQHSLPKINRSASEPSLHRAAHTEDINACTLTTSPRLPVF

[3] = target: Dual specificity mitogen-activated protein kinase kinase 1 (Homo sapiens) (UniProt Q02750); test: Inhibition of human recombinant MAP2K1 at 500 nM in presence of ATP by radiometric assay relative to control
Dual specificity mitogen-activated protein kinase kinase 1 (Homo sapiens), sequence (Q02750 whole entry): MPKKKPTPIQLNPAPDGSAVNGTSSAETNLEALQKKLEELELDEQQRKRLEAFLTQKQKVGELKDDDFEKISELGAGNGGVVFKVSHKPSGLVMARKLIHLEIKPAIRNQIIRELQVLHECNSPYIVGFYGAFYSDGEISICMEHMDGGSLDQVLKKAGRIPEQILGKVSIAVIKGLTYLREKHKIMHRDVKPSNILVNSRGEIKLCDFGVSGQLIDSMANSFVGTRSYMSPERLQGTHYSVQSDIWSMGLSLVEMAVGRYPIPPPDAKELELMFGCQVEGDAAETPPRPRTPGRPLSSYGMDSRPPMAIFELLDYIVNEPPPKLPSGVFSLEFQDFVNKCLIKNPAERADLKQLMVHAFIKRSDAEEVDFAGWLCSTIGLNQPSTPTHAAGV

[4] = target: T1, MAP/microtubule affinity-regulating kinase 4 (Homo sapiens) (UniProt Q96L34); test: Inhibition of human recombinant MARK4 at 500 nM in presence of ATP by radiometric assay relative to control
T1 sequence (whole entry): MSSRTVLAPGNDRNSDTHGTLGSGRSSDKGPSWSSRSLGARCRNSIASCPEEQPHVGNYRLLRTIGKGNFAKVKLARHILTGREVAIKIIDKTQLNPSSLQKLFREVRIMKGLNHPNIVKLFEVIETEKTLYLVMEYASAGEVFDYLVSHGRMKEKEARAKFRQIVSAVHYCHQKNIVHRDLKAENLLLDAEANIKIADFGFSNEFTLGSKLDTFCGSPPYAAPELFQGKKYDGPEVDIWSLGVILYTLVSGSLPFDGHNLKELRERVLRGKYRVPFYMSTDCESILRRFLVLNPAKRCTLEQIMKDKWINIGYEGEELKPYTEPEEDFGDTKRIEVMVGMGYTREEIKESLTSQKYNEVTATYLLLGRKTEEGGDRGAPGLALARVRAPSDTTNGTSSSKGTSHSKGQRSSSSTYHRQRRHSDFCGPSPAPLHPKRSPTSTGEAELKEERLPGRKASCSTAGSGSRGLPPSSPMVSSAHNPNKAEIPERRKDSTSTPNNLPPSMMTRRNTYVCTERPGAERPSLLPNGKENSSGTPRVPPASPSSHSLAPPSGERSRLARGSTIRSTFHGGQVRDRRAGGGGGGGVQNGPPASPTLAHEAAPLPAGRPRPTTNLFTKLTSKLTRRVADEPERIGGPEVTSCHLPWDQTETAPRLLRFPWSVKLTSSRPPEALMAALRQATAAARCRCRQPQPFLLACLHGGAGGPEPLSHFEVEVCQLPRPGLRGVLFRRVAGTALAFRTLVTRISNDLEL

[5] = target: Rho-associated protein kinase 1 (Homo sapiens) (UniProt Q13464); test: Inhibition of human recombinant ROCK1 at 500 nM in presence of ATP by radiometric assay relative to control
[6] = target: 5'-AMP-activated protein kinase catalytic subunit alpha-1 (Homo sapiens) (UniProt Q13131); test: Inhibition of human recombinant AMPKa1 at 500 nM related to control ULK1
5'-AMP-activated protein kinase catalytic subunit alpha-1 (Homo sapiens), sequence (Q13131 whole entry, looked up): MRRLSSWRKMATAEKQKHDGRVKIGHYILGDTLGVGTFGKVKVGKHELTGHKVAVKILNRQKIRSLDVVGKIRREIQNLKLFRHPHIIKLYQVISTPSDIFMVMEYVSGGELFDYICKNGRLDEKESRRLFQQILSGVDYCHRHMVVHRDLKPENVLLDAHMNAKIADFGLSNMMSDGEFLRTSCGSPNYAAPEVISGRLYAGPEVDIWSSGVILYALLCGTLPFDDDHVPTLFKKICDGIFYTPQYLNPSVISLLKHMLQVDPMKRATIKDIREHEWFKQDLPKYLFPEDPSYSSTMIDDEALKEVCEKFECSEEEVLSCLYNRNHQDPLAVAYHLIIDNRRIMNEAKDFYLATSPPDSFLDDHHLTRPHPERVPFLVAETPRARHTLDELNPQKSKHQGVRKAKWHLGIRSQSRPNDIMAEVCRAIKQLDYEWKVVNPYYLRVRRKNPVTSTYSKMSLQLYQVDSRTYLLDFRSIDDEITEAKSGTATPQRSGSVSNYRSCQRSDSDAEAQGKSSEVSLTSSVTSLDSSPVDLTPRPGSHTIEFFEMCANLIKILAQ
Summary of the method: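 Panel of 327 recombinant human kinases, each assayed in vitro by radiometric activity assay in duplicate at a single inhibitor concentration per compound, chosen with reference to its ULK1 inhibition. Activity remaining was expressed as percent of vehicle control, and percent inhibition was calculated as 100 minus percent activity remaining.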

[7] = target: Insulin receptor-related protein (Homo sapiens) (UniProt P14616); test: Inhibition of human recombinant IRR at 500 nM related to control ULK1
Insulin receptor-related protein (Homo sapiens), sequence (P14616 27-742 limits assumed): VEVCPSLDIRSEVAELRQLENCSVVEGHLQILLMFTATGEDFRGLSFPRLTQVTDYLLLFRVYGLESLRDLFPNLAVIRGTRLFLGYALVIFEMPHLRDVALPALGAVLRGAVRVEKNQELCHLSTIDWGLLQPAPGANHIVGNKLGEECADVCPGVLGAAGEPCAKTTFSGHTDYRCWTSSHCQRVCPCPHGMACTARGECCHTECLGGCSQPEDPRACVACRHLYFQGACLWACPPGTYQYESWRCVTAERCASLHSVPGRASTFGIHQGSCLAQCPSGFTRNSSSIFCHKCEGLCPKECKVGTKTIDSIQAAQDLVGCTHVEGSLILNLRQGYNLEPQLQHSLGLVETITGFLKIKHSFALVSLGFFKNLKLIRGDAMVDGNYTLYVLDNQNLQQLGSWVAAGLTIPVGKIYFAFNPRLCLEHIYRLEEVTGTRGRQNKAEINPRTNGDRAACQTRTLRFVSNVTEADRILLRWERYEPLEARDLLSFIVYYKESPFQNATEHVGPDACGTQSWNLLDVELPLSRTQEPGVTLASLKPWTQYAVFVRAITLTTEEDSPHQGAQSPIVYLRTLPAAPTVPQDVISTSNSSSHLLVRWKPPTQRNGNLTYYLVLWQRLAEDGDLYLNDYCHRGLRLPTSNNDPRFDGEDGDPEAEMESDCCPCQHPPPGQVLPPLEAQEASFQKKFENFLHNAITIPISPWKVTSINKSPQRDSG
Insulin receptor-related protein (Homo sapiens), sequence (P14616 747-1297 limits assumed): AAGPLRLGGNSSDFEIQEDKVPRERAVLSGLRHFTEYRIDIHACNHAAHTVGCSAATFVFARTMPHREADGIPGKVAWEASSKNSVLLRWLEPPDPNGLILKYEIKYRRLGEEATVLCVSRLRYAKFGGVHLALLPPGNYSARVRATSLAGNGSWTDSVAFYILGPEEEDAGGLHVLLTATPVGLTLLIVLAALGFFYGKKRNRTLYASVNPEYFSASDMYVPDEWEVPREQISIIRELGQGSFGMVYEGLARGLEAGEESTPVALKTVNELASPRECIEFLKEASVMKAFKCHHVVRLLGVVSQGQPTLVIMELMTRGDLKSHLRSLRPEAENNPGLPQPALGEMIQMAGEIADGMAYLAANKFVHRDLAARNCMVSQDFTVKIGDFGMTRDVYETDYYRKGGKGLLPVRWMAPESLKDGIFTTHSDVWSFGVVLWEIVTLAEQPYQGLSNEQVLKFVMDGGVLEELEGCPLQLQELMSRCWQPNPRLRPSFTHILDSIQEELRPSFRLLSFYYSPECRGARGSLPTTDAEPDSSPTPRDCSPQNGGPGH

[8] = target: MAP/microtubule affinity-regulating kinase 3 (Homo sapiens) (UniProt P27448); test: Inhibition of human recombinant MARK3 at 500 nM related to control ULK1
MAP/microtubule affinity-regulating kinase 3 (Homo sapiens), sequence (P27448 whole entry, looked up): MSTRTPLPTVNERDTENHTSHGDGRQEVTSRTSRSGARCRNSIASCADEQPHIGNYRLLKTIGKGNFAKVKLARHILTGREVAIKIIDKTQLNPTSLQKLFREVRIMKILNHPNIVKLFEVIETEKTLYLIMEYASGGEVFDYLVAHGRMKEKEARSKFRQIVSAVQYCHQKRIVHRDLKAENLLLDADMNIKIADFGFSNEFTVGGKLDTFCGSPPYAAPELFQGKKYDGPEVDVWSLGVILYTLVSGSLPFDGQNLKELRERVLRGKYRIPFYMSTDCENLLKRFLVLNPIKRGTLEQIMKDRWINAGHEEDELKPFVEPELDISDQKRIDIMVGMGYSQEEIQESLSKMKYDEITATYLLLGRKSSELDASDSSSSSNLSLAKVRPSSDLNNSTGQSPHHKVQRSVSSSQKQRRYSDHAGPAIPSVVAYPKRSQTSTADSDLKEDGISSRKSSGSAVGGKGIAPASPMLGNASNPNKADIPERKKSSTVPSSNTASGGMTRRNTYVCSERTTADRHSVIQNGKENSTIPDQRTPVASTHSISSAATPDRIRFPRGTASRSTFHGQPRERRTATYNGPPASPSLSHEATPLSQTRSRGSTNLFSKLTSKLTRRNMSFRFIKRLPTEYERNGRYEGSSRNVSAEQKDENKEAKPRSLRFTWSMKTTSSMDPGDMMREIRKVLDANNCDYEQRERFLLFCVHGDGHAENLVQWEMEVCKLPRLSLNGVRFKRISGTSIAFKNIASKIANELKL

[9] = target: Serine/threonine-protein kinase SIK1 (Homo sapiens) (UniProt P57059); test: Inhibition of human recombinant SIK at 500 nM related to control ULK1
Serine/threonine-protein kinase SIK1 (Homo sapiens), sequence (P57059 whole entry): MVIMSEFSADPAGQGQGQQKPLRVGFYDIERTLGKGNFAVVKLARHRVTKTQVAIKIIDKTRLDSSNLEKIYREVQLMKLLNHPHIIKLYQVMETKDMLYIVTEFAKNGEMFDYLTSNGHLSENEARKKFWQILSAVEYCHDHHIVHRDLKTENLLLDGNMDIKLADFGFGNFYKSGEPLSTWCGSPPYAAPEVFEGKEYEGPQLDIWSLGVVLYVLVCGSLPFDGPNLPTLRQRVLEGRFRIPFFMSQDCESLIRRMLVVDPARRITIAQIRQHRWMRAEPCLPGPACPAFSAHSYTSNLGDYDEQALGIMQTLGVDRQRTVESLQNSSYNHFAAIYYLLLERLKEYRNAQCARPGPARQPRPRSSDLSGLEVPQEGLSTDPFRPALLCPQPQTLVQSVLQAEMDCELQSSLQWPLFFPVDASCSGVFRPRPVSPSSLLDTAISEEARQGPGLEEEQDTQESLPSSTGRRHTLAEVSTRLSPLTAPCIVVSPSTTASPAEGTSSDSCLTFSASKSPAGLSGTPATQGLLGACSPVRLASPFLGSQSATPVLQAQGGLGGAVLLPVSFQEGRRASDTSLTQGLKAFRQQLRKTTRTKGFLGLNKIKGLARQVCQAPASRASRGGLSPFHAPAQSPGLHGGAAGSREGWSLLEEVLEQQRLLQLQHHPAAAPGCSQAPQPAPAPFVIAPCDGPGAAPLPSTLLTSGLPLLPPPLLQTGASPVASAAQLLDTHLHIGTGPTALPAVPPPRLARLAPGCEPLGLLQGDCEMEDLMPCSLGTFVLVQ

[10] = target: T2, Serine/threonine-protein kinase Chk1 (Homo sapiens) (UniProt O14757); test: Inhibition of human recombinant CHK1 at 15 nM in presence of ATP by radiometric assay relative to control
T2 sequence (whole entry): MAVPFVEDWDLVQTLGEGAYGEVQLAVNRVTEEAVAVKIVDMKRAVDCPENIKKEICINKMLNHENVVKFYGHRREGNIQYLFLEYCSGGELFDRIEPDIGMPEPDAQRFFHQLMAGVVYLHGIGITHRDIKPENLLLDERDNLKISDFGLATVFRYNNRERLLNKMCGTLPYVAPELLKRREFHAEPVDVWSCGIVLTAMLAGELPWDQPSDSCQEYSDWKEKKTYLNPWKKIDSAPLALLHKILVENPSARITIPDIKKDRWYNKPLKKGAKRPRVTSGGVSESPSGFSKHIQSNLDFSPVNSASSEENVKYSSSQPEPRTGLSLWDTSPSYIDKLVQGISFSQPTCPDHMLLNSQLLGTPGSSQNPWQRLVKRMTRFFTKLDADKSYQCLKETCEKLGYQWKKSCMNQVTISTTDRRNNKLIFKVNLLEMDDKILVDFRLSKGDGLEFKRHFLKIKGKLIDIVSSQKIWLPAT

[11] = target: T3, Ephrin type-A receptor 3 (Homo sapiens) (UniProt P29320); test: Inhibition of human recombinant EphA3 at 15 nM in presence of ATP by radiometric assay relative to control
T3 sequence (whole entry): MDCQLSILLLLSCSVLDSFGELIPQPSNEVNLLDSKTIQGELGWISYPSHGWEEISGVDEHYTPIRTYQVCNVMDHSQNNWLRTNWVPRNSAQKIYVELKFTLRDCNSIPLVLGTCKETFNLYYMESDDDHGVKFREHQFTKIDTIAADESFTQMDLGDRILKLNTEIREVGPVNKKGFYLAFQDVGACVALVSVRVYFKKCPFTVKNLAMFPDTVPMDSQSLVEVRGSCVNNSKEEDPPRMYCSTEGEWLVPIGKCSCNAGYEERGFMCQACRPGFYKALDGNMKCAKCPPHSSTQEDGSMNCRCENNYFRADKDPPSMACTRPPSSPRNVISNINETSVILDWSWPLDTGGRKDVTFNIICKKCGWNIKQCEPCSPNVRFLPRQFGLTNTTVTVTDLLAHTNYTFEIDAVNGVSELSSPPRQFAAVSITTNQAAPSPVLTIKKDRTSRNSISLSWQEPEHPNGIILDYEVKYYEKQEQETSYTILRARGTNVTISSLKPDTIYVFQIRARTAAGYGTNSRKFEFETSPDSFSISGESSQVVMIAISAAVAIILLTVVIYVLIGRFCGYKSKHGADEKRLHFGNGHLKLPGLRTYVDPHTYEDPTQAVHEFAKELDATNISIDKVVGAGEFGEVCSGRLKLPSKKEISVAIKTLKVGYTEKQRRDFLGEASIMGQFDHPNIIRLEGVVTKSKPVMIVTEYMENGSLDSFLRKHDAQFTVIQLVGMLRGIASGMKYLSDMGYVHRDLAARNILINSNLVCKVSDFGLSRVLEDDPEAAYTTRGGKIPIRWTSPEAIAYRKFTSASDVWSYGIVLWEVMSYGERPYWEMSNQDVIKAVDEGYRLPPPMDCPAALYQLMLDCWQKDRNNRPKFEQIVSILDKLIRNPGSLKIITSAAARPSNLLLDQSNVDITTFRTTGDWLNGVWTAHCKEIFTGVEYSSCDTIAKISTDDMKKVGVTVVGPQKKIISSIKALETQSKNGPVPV

Casein kinase I isoform gamma-1 (Homo sapiens), sequence (Q9HCP0 whole entry, looked up, canonical isoform): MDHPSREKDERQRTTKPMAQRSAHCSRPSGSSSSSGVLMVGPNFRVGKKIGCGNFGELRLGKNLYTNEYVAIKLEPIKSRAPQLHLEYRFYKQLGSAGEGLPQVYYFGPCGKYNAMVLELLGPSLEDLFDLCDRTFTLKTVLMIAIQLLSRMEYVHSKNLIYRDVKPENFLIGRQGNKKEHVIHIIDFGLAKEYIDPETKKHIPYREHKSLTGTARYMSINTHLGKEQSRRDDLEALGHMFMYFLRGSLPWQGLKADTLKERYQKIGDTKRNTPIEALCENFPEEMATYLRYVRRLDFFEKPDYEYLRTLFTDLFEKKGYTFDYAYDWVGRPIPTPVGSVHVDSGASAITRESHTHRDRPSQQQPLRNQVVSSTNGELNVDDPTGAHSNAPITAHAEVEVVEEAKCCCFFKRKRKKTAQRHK

## O=C(N[C@@H](C1CC1)C(F)(F)F)c1cc(-c2cnn3cc(-c4ccc(F)cc4)cnc23)cs1
[1]
  fold change (FC): 0
[2]
  fold change (FC): 0.01

## CNC(=O)c1ccccc1Oc1nc(Nc2cc(OC)c(OC)c(OC)c2)ncc1Br
[3]
  inhibition: 0%
[4]
  inhibition: 58%
[5]
  inhibition: 0%
[6]
  fold change (FC): 0.69
[7]
  fold change (FC): 0.12
[8]
  fold change (FC): 0.61
[9]
  fold change (FC): 0.27

## CC(C)[C@H](NC(=O)c1cc(-c2cnn3cc(-c4ccc(OCCN5CCCCC5)cc4)cnc23)cs1)C(F)(F)F
[10]
  inhibition: 0%
[11]
  inhibition: 3%
